The record followed here is ChEMBL document CHEMBL1287769, “Investigating the activity of 2-substituted alkyl-6-(2,5-dioxopyrrolidin-1-yl)hexanoates as skin penetration enhancers” (Bioorg Med Chem, 2010).

One may read the IC50 as the concentration at which inhibition is half-maximal.

The nature of data set [1]: Potentiation of theophylline transdermal permeation in pig ear skin after 24 hrs by Franz diffusion cells method relative to untreated control. The class given is functional, Sus scrofa. The method in brief: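 Thawed full-thickness porcine ear skin, epidermis up, in vertical Franz cell (0.635 cm2 donor area). Receptor: PBS pH 7.4, 37 °C, stirred; skin equilibrated 0.5 h. Donor: enhancer 20 mg in PG 0.5 mL plus theophylline 5 mg in water 0.5 mL, sonicated; controls without enhancer. Receptor sampled at 1, 2, 4, 8, 12, 24 h, theophylline by HPLC at 280 nm. Steady-state flux from linear region; ER = flux with/without enhancer; ≥3 determinations, ≥2 animals.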

A short description of data set [2]: Lipophilicity, log K of the compound in methanol-water mixture by HPLC. The class given is physicochemical. In outline: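 Isocratic RP-HPLC on end-capped C18 column, methanol as organic modifier in mobile phase at various amounts, 25 °C, detection 204 nm. Dead time from KI in methanol. Capacity factor k = (tR − tD)/tD; log k used as lipophilicity index.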
The subject of data set [3] is SK-N-MC. In words: Antiproliferative activity against human SK-N-MC cells after 72 hrs by MTT assay. The data set is classed as cell-based. In outline: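 SK-N-MC cells (ATCC) grown in MEM with 10% FBS, pyruvate, non-essential amino acids, glutamine, antibiotics, fungizone at 37 °C, 5% CO2. Seeded 1.5 × 10^4 cells/well in medium with human diferric transferrin 1.25 µM ([Fe] = 2.5 µM), compounds 0–25 µM, 72 h. MTT added for 2 h, solubilized in SDS/isobutanol/HCl, read at 570 nm. IC50 = concentration reducing absorbance to 50% of untreated control; mean ± SD, n = 3.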
Background: Formazan colour is commonly taken as a measure of viable cells.

Consider `CCCCCCCCOC(=O)C(CCCCN1C(=O)CCC1=O)N1CCCCC1=O` (stereo unspecified), for which the “fold change (FC)” value in data set [1] was found to be 1.88. For the same compound, in data set [2], the “log K” value came to 0.0973. The IC50 in data set [3] is > 6.25 µM.

On to `CCOC(=O)C(CCCCN1C(=O)CCC1=O)N1CCCCC1=O` (stereo unspecified), for which, in data set [2], the “log K” value is -0.9565.

As to `CCOC(=O)C(CCCCN1C(=O)CCC1=O)N1CCOCC1` (stereo unspecified), the “log K” value in data set [2] was -0.7951.

On to `CCCCCCCCCCOC(=O)C(CCCCN1C(=O)CCC1=O)N1CCOCC1` (stereo unspecified), for which the “fold change (FC)” value in data set [1] came out at 1.71. Moreover, the “log K” value in data set [2] is 0.5834. Besides, in data set [3], the IC50 is > 6.25 µM.

`CCCCCCCOC(=O)C(CCCCN1C(=O)CCC1=O)N1CCCCC1=O` (stereo unspecified): in data set [1], the “fold change (FC)” value is on record as 2.17. The “log K” value in data set [2] is given as -0.0685. Further, the IC50 in data set [3] was > 6.25 µM.

As to `CCCCCCOC(=O)C(CCCCN1C(=O)CCC1=O)N1CCCCC1=O` (stereo unspecified), the “fold change (FC)” value in data set [1] stood at 2.33. The “log K” value in data set [2] is given as -0.2356. In addition, in data set [3], the IC50 was > 6.25 µM.

Regarding `CCCCCCCCCOC(=O)C(CCCCN1C(=O)CCC1=O)N1CCCCC1=O` (stereo unspecified), the “fold change (FC)” value in data set [1] was found to be 1.81. The “log K” value in data set [2] is reported as 0.2638. In addition, the IC50 in data set [3] is > 6.25 µM.

With `CCCCCCCCCCOC(=O)C(CCCCN1C(=O)CCC1=O)N1CCCCC1=O` (stereo unspecified), in data set [1], the “fold change (FC)” value was 1.63. Further, the “log K” value in data set [2] stood at 0.4285. For the same compound, the half-maximal inhibitory concentration (IC50) in data set [3] was > 6.25 µM.

`CCCCCCCCCCCCOC(=O)C(CCCCN1C(=O)CCC1=O)N1CCOCC1` (stereo unspecified): the “fold change (FC)” value in data set [1] amounted to 1.92. Moreover, in data set [2], the “log K” value came out at 0.9221. The IC50 in data set [3] was > 6.25 µM.

On to `CCCCCCCC/C=C\CCCCCCCC(=O)O` [OLEIC ACID], for which the “fold change (FC)” value in data set [1] was found to be 1.13.

For `CCCCCCCOC(=O)C(CCCCN1C(=O)CCC1=O)N1CCOCC1` (stereo unspecified), the “fold change (FC)” value in data set [1] came to 1.26. For the same compound, the “log K” value in data set [2] was 0.0934. The IC50 in data set [3] is > 6.25 µM.

Turning to `CCCCCCOC(=O)C(CCCCN1C(=O)CCC1=O)N1CCOCC1` (stereo unspecified), the “fold change (FC)” value in data set [1] came out at 2.11. For the same compound, the “log K” value in data set [2] is on record as -0.0736. Besides, the IC50 in data set [3] is > 6.25 µM.

For the compound `CCCCCCCCCOC(=O)C(CCCCN1C(=O)CCC1=O)N1CCOCC1` (stereo unspecified), in data set [1], the “fold change (FC)” value is 1.49. In addition, the “log K” value in data set [2] is on record as 0.4177. The IC50 in data set [3] was > 6.25 µM.

As to `CCCCCCCCOC(=O)C(CCCCN1C(=O)CCC1=O)N1CCOCC1` (stereo unspecified), the “fold change (FC)” value in data set [1] is on record as 1.8. For the same compound, the “log K” value in data set [2] amounted to 0.2613. Moreover, the IC50 in data set [3] is > 6.25 µM.

On to `CCCCCCCCCCCOC(=O)C(CCCCN1C(=O)CCC1=O)N1CCOCC1` (stereo unspecified), for which the “fold change (FC)” value in data set [1] amounted to 1.61. Moreover, in data set [2], the “log K” value is 0.7588. Also, the IC50 in data set [3] is > 6.25 µM.

Turning to `CC(=O)N(O)CCCCCNC(=O)CCC(=O)N(O)CCCCCNC(=O)CCC(=O)N(O)CCCCCN` [DEFEROXAMINE], in data set [3], the concentration for half-maximal inhibition (IC50) is 17.1 µM.

Consider `CCCCCCCCCCCCOC(=O)C(CCCCN1C(=O)CCC1=O)N1CCCCC1=O` (stereo unspecified), for which the “fold change (FC)” value in data set [1] stood at 1.75. Besides, in data set [2], the “log K” value was 0.7413. In data set [3], the 50% inhibitory concentration (IC50) was > 6.25 µM.

With `CCCCCCCCCCCOC(=O)C(CCCCN1C(=O)CCC1=O)N1CCCCC1=O` (stereo unspecified), in data set [1], the “fold change (FC)” value is recorded as 2.36. Also, in data set [2], the “log K” value was found to be 0.5894. Besides, in data set [3], the IC50 is > 6.25 µM.
